A3G deaminase: inhibitors of human APOBEC3G DNA deaminase; Q9HC16; recombinant A3G, ssDNA deamination FAM/TAMRA fluorescence; inhibition, % at 20 µM; hit rate 0.28% among 330,000; AID 493012;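 active = inhibition of at least 40% at 20 µM, with no more than 30% in the related APOBEC3A deaminase screen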;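 also: plate controls were DMSO wells with A3G for no effect and wells lacking A3G enzyme for full effect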
A3A deaminase: human APOBEC3A DNA deaminase inhibition | P31941 | recombinant A3A, FAM/TAMRA ssDNA deamination fluorescence | inhibition, % at 20 µM | hit rate 0.41% among 330,000;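 active = at least 40% inhibition at 20 µM here, with at most 30% in a related deaminase screen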;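 also: plate controls were A3A with DMSO for no effect and wells lacking A3A enzyme for full effect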
SUMO Mot1 rescue: blocks SUMOylation pathway, rescuing yeast Mot1-301 growth; S. cerevisiae Mot1-301 growth rescue, ATP luminescence, 38.5C; percent above DMSO median, 100 means doubled; growth rescue, % at 18.8 µM; hit rate 1% among 320,000; AID 2716;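 active = every valid replicate shows activation above 250% relative to neutral control wells; inactive = the rest, any valid replicate at or below 250%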;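 also: OY570 slx delta 5 strain wells were the positive control but not used for scaling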
Statin myotox sup: protects C2C12 myotubes from simvastatin toxicity; ATP luminescence, 48 h; scaled: DMSO 0, geranylgeraniol control 100; rescue of ATP level, % at 7.49 µM; hit rate 0.78% among 330,000;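 active = mean ATP rescue above about 67%, or every replicate alone reaching that limit, limit read from the data, passing the limit was not always enough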;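 also: myotubes were challenged with 10 µM simvastatin during compound exposure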
ARFGAP1 inhibitor: inhibitors of rat ARFGAP1; hit rate 0.26% among 360,000; inhibition, % at 16.5 µM; Arfgap1-stimulated ARF1 GTP hydrolysis, GDP FP detection; Q62848;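 active = inhibition above a per-plate limit, mean inhibition of low control wells plus 3 SD, cut at about 25% in these data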;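 also: 0% = DMSO wells with enzyme and 100% = wells lacking Arfgap1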
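Assay system: purified rat His6-Arfgap1 residues 1-136 (GAP domain); Reagent: human Δ17 ARF1 bound to GTP; Dosing: 16.5 µM single point, 1.26% DMSO; Times: GTP hydrolysis reaction 2 h at 25 °C; Signal: FP, GDP Alexa 633 tracer displaced from anti-GDP antibody, 620/688 nm; Measure: % inhibition from polarization.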
ASAP1 GAP inh: inhibitors of human ASAP1 ArfGAP activity. Q9ULH1. AID 624377. inhibition, % at 16.5 µM. hit rate 0.19% among 360,000. ASAP1-stimulated ARF1 GTP hydrolysis, GDP FP detection; in the data active = inhibition above about 25%;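 also: 0% = vehicle with enzyme and substrate and 100% = no enzyme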
Target sequence (Q9ULH1 325-724 limits assumed): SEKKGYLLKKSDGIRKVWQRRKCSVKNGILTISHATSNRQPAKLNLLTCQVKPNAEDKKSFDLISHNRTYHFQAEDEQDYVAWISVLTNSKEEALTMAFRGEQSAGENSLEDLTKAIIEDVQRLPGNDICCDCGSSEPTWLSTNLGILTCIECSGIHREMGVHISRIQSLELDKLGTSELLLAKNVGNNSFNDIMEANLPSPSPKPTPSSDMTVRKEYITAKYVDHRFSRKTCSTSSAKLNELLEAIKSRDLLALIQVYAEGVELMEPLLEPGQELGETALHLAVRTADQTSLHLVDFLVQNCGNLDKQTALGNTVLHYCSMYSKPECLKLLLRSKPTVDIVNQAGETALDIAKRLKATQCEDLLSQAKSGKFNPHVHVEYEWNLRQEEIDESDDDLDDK
* hit, by the source's call; · = no result given. Hits are enriched below; roughly 2.1% of the tested compounds scored in any of these assays.

SMILES | A3G deaminase | A3A deaminase | SUMO Mot1 rescue | Statin myotox sup | ARFGAP1 inhibitor | ASAP1 GAP inh
CCn1cc(C(=O)NCCc2ccccc2)c(=O)c2cc(F)c(N3CCN(C)CC3)cc21 | -1 | 2 | 17 | -30 | -1 | -4
CCN1CCCC1CNC(=O)c1c(O)c2c([nH]c1=O)CCCC2 (stereo not given) | -1 | 0 | 8 | 119* | -12 | -9
COc1ccc(NC(=O)C2CCN(S(C)(=O)=O)CC2)cc1Cl | -7 | -5 | 325* | 7 | 9 | -2
COC(=O)C[C@@H]1CC[C@@H]2[C@H](COc3ccc(NC(=O)c4ccc(OC)cc4)cc3C(=O)N2C)O1 | · | · | · | 14 | · | ·
O=C1CCc2ccccc2N1Cc1ccccc1 | -8 | -3 | 4 | 11 | 2 | 2
C/C=C/c1ccc([C@H]2[C@@H](CN(C)C(C)=O)N(C(=O)NCCC)[C@H]2CO)cc1 | · | · | · | 9 | · | ·
CC1CN(CCOc2ccc(Cl)cc2Cl)CC(C)O1 (stereo not given) | -1 | 1 | 272* | 3 | -7 | 1
COc1ccc(-c2cc(C(=O)N3CC4(C)CC3CC(C)(C)C4)no2)cc1 (stereo not given) | 0 | 7 | -1 | -17 | 1 | 4
C#Cc1ccc(CN2CCCC(C(=O)Nc3ccccc3Oc3cccnc3)C2)cc1 (stereo not given) | 3 | 0 | 11 | 91* | -9 | 3
COc1ccccc1-n1c(C)cc(SC)c(C(C)=O)c1=S | -4 | -6 | 10 | 98* | 12 | -7
COC(=O)c1ccc(CN2CCN(C3CCCC3)C(CCO)C2)cc1 (stereo not given) | -6 | -2 | -20 | 8 | -6 | 2
N#Cc1ccccc1/C=N/Nc1nc(-c2ccccc2)c2cc(Br)ccc2n1 | -4 | -3 | -13 | 99* | 13 | 8
COc1ccc(/C=C/c2nc3ccccc3n2Cc2ccccc2OC)cc1 | -8 | -3 | 323* | · | -12 | 13
CC(=O)Nc1ccc(CN2CCC(N3CCC(C(=O)NC4CC4)CC3)CC2)cc1 | · | · | · | 2 | -10 | -5
O=C(C[C@@H]1C=C[C@H](NC(=O)C2CC2)[C@@H](CO)O1)Nc1nccs1 | · | · | · | 2 | · | ·
O=C(COc1ccc(S(=O)(=O)N2CCOCC2)cc1Cl)NC1CCCCC1 | 10 | 2 | 338* | 5 | -8 | -1
COc1cccc(CN2CCNC(=O)C2CC(=O)NCCN2CCCCC2=O)c1 (stereo not given) | -8 | -6 | · | 86* | -8 | 23
COc1cccc(S(=O)(=O)Nc2ccc3c(c2)OC[C@@H](C)N(Cc2ccccc2F)C[C@@H](C)[C@@H](OC)CN(C)C3=O)c1 | · | · | · | 45 | · | ·
CCC1(C)Cc2c(sc3nc(NN)n(C)c(=O)c23)CO1 (stereo not given) | -2 | 1 | 126 | 144* | -3 | -16
CCC(CC)C(=O)NC12CC3CC(CC(C3)C1)C2 | -2 | 0 | -10 | 89* | -1 | 12
O=C1CSC(c2cn(-c3ccccc3)nc2-c2ccccc2)N1Cc1ccco1 (stereo not given) | 2 | 4 | 9 | 74* | 0 | -11
COCCNC(=O)c1ccc(CSc2nc3ccccc3s2)cc1 | -7 | -4 | -1 | -1 | 0 | -20
COc1ccc(NC(=O)N[C@H]2CC[C@@H](CC(=O)NCc3ccccn3)O[C@@H]2CO)cc1 | · | · | · | 18 | · | ·
O=S(=O)(c1cc(O)ccc1O)c1cccc2c(S(=O)(=O)c3cc(O)ccc3O)cccc12 | 70 | 98 | 27 | 11 | 25* | 22
C/C(=N\NC(N)=O)c1ccc(Cl)s1 | 1 | 5 | -26 | 5 | 2 | 0
CO[C@H]1CN(C)C(=O)c2cc(NC(C)=O)ccc2OC[C@H](C)N(C(=O)C2CCCCC2)C[C@@H]1C | · | · | · | 1 | · | ·
O=C(Nc1ccc(Cl)cc1)N[C@@H]1CC[C@H](CCn2cc(-c3ccccc3F)nn2)O[C@@H]1CO | · | · | · | 5 | · | ·
C=CCNC(=O)/C(C#N)=C/c1ccc(C)o1 | 0 | 1 | 268 | · | 7 | 2

Assay outcomes from PubChem BioAssay.
